In ChEMBL document CHEMBL1124291, “New actinomycin D analogues as superior chemotherapeutic agents against primary and advanced colon tumors and colon xenografts in nude mice” (J Med Chem, 1988):

What was measured:
MC-38 [1] = test: Number of toxic deaths/number of mice in a group of non tumored mice treated in parallel with the tumor-bearing mice and observed for 100 days at a dose 4.0 mg/kg; value given as 3/9; type: toxicity, organism-based; parameters: dose 4 mg/kg; conditions: mouse, in vivo, 2400 h
Summary of the method: (§1)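 Non-tumored CDF1 mice were treated in parallel with colon 38 tumor-bearing mice: iv injections on days 1, 5 and 9, groups of nine. Deaths were counted over 100 days of observation and reported as toxic deaths / mice in group.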

MC-38 [2] = test: Number of toxic deaths/number of mice in a group of non tumored mice treated in parallel with the tumor-bearing mice and observed for 100 days at a dose 2.0 mg/kg; value given as 0/9; type: functional, Mus musculus; summary of the method: as §1
P388 [3] = test: Antitumor activity in P388/ADR (adriamycin resistant), in male BDF1 mice measured as optimal dose at dose 2.5-4.5 mg/kg/ inj, ip
MC-38 [4] = test: Mean survival time of treated / untreated group x100. (number of over 100-day survivors/number of total mice in the group) at a dose 4.0 mg/kg; type: functional, Mus musculus
Summary of the method: (§2)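 CDF1 mice were implanted sc on day 0 with colon 38 adenocarcinoma fragments (70 mg) and given iv drug on days 1, 5 and 9. %T/C = median survival of treated / untreated × 100. Number of mice surviving over 100 days / group total is given in parentheses.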

MC-38 [5] = test: Number of toxic deaths/number of mice in a group of non tumored mice treated in parallel with the tumor-bearing mice and observed for 100 days at a dose 3.0 mg/kg; value given as 0/9; type: functional, Mus musculus; summary of the method: as §1
P388 [6] = test: Antitumor activity in P388/S(AMD sensitive) in male BDF1 mice measured as optimal dose
MC-38 [7] = test: Activity against advanced carcinoma C38 Tumor in CDF1 Mice at dose 2.0 mg/Kg measured as % inhibition of tumor; type: functional; conditions: Mus musculus
MC-38 [8] = test: Mean survival time of treated / untreated group x100. (number of over 100-day survivors/number of total mice in the group) at a dose 3.0 mg/kg; type: functional, Mus musculus; summary of the method: as §2
MC-38 [9] = test: Number of toxic deaths/number of mice in a group of non tumored mice treated in parallel with the tumor-bearing mice and observed for 100 days at a dose 5.0 mg/kg; value given as 8/9; type: toxicity, organism-based; parameters: dose 5 mg/kg; conditions: mouse, in vivo, 2400 h; summary of the method: as §1
MC-38 [10] = test: Activity against advanced carcinoma C38 Tumor in CDF1 Mice at dose 4.0 mg/Kg measured as % inhibition of tumor; type: functional; conditions: Mus musculus
MC-38 [11] = test: Activity against advanced carcinoma C38 Tumor in CDF1 Mice at dose 3.0 mg/Kg measured as % inhibition of tumor; type: functional; conditions: Mus musculus
Rattus norvegicus [12] = species: Rattus norvegicus; test: Percent of the SAD glucuronide and/or sulfate isolated from incubation mixture containing tumor cell homogenate(T) after 8.0, 10.5 min.; type: functional
Summary of the method: (§3)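 Tritiated analogues were incubated with two systems. (T) sonicated P388 cell homogenates, 37 °C for 16 h. (M) liver microsomes from phenobarbital-induced rats, 6 h with an NADPH-generating system (glucose-6-phosphate dehydrogenase plus glucose 6-phosphate). Metabolites and water-soluble conjugates were isolated, separated by HPLC and expressed as percentages.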

MC-38 [13] = test: Mean survival time of treated / untreated group x100. (number of over 100-day survivors/number of total mice in the group) at a dose 0.30 mg/kg; type: functional, Mus musculus; conditions: dose 0.3 mg/kg; summary of the method: as §2
Rattus norvegicus [14] = species: Rattus norvegicus; test: Percent of the tissue bound conjugates isolated from incubation mixture containing rat microsomes; type: functional; summary of the method: as §3
HT-29 [15] = test: 50% inhibition of incorporationf precursor [3H]thymidine into DNA HT-29 cell lines; type: functional, cell-based; conditions: Homo sapiens, HT-29, 2 h
Summary of the method: (§4)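 HT-29 colon carcinoma monolayers, 10^4 cells per well, five wells per concentration. Drug exposure lasted 2 h, with [³H]thymidine and [2-¹⁴C]uridine (0.5 μCi each) added for the last hour. Cells were washed, trypsinized, counted and precipitated onto glass-fiber filters with 10% TCA. Acid-precipitable radioactivity was measured. IC50 is the concentration inhibiting 50% of incorporation; data are averages of replicate experiments.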

Rattus norvegicus [16] = species: Rattus norvegicus; test: DNA-cleaving ability expressed as % of closed circular pBR322 DNA cleaved […] conc 50 uM; type: functional
Summary of the method: (§5)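 pBR322 DNA (200 μM nucleotides) in 10 mM Tris·HCl pH 7.8 and 50 mM NaCl, with 4 mM Na₂S₂O₄ and 100 μM FeCl₂. Incubated with drug for 1 h at 20 °C, kept air-saturated. Supercoiled and open-circular forms were separated by agarose gel electrophoresis, stained with ethidium bromide and quantitated by densitometry. % cleaved was calculated from the open- and closed-circular amounts.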

MC-38 [17] = test: Mean survival time of treated / untreated group x100. (number of over 100-day survivors/number of total mice in the group) at a dose 1.20 mg/kg; type: functional, Mus musculus; conditions: dose 1.2 mg/kg; summary of the method: as §2
HT-29 [18] = test: 50% inhibition of incorporationf precursor [3H]thymidine into RNA HT-29 cell lines; type: functional, cell-based; conditions: Homo sapiens, HT-29, 2 h; in the assay text read “[14C]uridine” for “[3H]thymidine”; summary of the method: as §4
[19] = DNA-cleaving ability expressed as % of closed circular pBR322 DNA cleaved at 10 uM conc 10 uM
MC-38 [20] = test: Number of toxic deaths/number of mice in a group of non tumored mice treated in parallel with the tumor-bearing mice and observed for 100 days at a dose of 1.20 mg/ Kg; value given as 4/9; type: toxicity; conditions: mouse, in vivo, 1.2 mg/kg, 2400 h; summary of the method: as §1
pBR322 plasmid DNA = test: DNA-cleaving ability expressed as % of closed circular pBR322 DNA cleaved […]
Rattus norvegicus [21] = species: Rattus norvegicus; test: Stimulation of NADPH oxidation in the presence of rat liver microsomes; type: functional
Summary of the method: (§6)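 Drug-stimulated superoxide generation with rat liver microsomal enzymes and NADPH as cofactor. NADPH oxidation was read at 340 nm. Adrenochrome formed from epinephrine was read at 480 nm, with or without superoxide dismutase. % stimulation = [(drug-stimulated rate − basal rate)/basal rate] × 100. Values are mean ± standard error of triplicate analyses.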

MC-38 [22] = test: Activity against advanced carcinoma C38 tumor in CDF1 Mice at dose 0.30 mg/kg measured as % inhibition of tumor; type: functional; conditions: Mus musculus
Rattus norvegicus [23] = species: Rattus norvegicus; test: Percent of the protein conjugates isolated from incubation mixture containing tumor cell homogenate(T); type: functional; summary of the method: as §3
P388 [24] = test: Antitumor activity in P388/ADR (adriamycin resistant), in male BDF1 mice measured as optimal dose
MC-38 [25] = test: Mean survival time of treated / untreated group x100. (number of over 100-day survivors/number of total mice in the group) at a dose 0.60 mg/kg; type: functional, Mus musculus; conditions: dose 0.6 mg/kg; summary of the method: as §2
P388 (Mus musculus) [26] = test: Percent of the tissue bound conjugates isolated from incubation mixture containing tumor cell homogenate(T)
B16 [27] = test: In vivo antitumor activity against B16 melanoma cells at dose 300 ug/Kg /inj measured as Mean survival time (MST); type: functional, Mus musculus
Summary of the method: (§7)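 BDF1 mice in groups of nine were implanted ip on day 0 with 0.2 mL of 1:5 (w/v) B16 melanoma brei; drugs were given ip. Survival is reported as median survival time in days with range, and as %ILS, with survivors counted on day 65 out of total injected.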

Rattus norvegicus [28] = species: Rattus norvegicus; test: Percent of the unidentified metabolites isolated from incubation mixture containing rat micro somes; type: functional; summary of the method: as §3
Rattus norvegicus [29] = species: Rattus norvegicus; test: The formation of adrenochrome from epinephrine in the absence of SOD(super oxide dismutase); type: functional; summary of the method: as §6
P388 [30] = test: 50% inhibition of incorporation of precursor [3H]thymidine into DNA P388 cell lines; type: functional, cell-based; conditions: Mus musculus, P388, 2 h
MC-38 [31] = test: Activity against advanced carcinoma C38 tumor in CDF1 mice at dose 1.20 mg/kg measured as % inhibition of tumor; type: functional; conditions: Mus musculus
Rattus norvegicus [32] = species: Rattus norvegicus; test: The formation of adrenochrome from epinephrine in the presence of SOD(super oxide dismutase); + denotes ' Inhibited'; type: functional; summary of the method: as §6
MC-38 [33] = test: Activity against advanced carcinoma C38 tumor in CDF1 Mice at dose 0.60 mg/kg measured as % inhibition of tumor; type: functional; conditions: Mus musculus
P388 (Mus musculus) [34] = test: Percent of the uncoverted isolated from incubation mixture containing tumor cell homogenate(T)
P388 [35] = test: 50% inhibition of incorporation precursor [14C]uridine into RNA P388 cell lines; type: functional, cell-based; conditions: Mus musculus
Rattus norvegicus [36] = species: Rattus norvegicus; test: Percent of the uncoverted isolated from incubation mixture containing trat microsomes,; type: functional; summary of the method: as §3
B16 [37] = test: In vivo antitumor activity against B16 melanoma cells at a optimal dose measured as %ILS (%increase life span); type: functional, Mus musculus; summary of the method: as §7
Rattus norvegicus [38] = species: Rattus norvegicus; test: Percent of the protein conjugates isolated from incubation mixture containing rat micro somes; type: functional; summary of the method: as §3
P388 [39] = test: Antitumor activity in P388/S(AMD sensitive) in male BDF1 mice measured as optimal dose at dose 0.3-1.8 mg/kg
P388 (Mus musculus) [40] = test: Percent of the unidentified metabolites isolated from incubation mixture containing tumor cell homogenate(T)
MC-38 [41] = test: Number of toxic deaths/number of mice in a group of non tumored mice treated in parallel with the tumor-bearing mice and observed for 100 days at a dose of 0.30 mg/ kg; value given as 0/9; type: functional, Mus musculus; summary of the method: as §1
Rattus norvegicus [42] = species: Rattus norvegicus; test: DNA-cleaving ability expressed as % of closed circular pBR322 DNA cleaved at 100 uM conc 100 uM; type: functional; summary of the method: as §5
MC-38 [43] = test: Number of toxic deaths/number of mice in a group of non tumored mice treated in parallel with the tumor-bearing mice and observed for 100 days at a dose of 0.60 mg/ kg; value given as 0/9; type: functional, Mus musculus; summary of the method: as §1

COc1cccc2c1C(=O)c1c(O)c3c(c(O)c1C2=O)C[C@@](O)(C(=O)CO)C[C@@H]3O[C@H]1C[C@H](N)[C@H](O)[C@H](C)O1 [DOXORUBICIN]
Toxic deaths (MC-38 [1]): 3 | Toxic deaths (MC-38 [2]): 0 | optimal dose (P388 [3]): 3.5 mg/kg | T/C (MC-38 [4]): 250% | Toxic deaths (MC-38 [5]): 0 | optimal dose (P388 [6]): 3 mg/kg | inhibition in vivo at 2 mg/kg (MC-38 [7]): 29% | T/C (MC-38 [8]): 98% | Toxic deaths (MC-38 [9]): 8 | inhibition in vivo at 4 mg/kg (MC-38 [10]): 93% | inhibition in vivo at 3 mg/kg (MC-38 [11]): 70%

Cc1c2oc3c(C)c(O)c(N)c(C(=O)N[C@@H]4C(=O)N[C@H](C(C)C)C(=O)N5CCC[C@H]5C(=O)N(C)CC(=O)N(C)[C@@H](C(C)C)C(=O)O[C@@H]4C)c3nc-2c(C(=O)N[C@@H]2C(=O)N[C@H](C(C)C)C(=O)N3CCC[C@H]3C(=O)N(C)CC(=O)N(C)[C@@H](C(C)C)C(=O)O[C@@H]2C)c(N)c1=O
Activity (Rattus norvegicus [12]): 47% | T/C (MC-38 [13]): 278% | Activity (Rattus norvegicus [14]): 15% | IC50 (HT-29 [15]): 70 nM | Activity (Rattus norvegicus [16]): 50% | T/C (MC-38 [17]): 211% | IC50 (HT-29 [18]): 55 nM | Activity [19]: 35% | Toxic deaths (MC-38 [20]): 4 | Activity (pBR322 plasmid DNA): 50% | NADPH oxidation (nM min-1 (mg of protein)-1) (Rattus norvegicus [21]): 64.3 | inhibition in vivo at 0.3 mg/kg (MC-38 [22]): 95% | Activity (Rattus norvegicus [23]): 5.5% | optimal dose (P388 [24]): 1.2 mg/kg | T/C (MC-38 [25]): 278% | Activity (P388 (Mus musculus) [26]): 7.5% | MST (B16 [27]): 57 | Activity (Rattus norvegicus [28]): 15% | Adrenochrome formation (Rattus norvegicus [29]): 19.3 nM min-1 (mg of protein)-1 | IC50 (P388 [30]): 12 nM | inhibition in vivo at 1.2 mg/kg (MC-38 [31]): 99% | Adrenochrome formation (Rattus norvegicus [32]): Inhibited | inhibition in vivo at 0.6 mg/kg (MC-38 [33]): 97% | Activity (P388 (Mus musculus) [34]): 30% | IC50 (P388 [35]): 15 nM | Activity (Rattus norvegicus [36]): 50% | ILS (B16 [37]): 96% | Activity (Rattus norvegicus [38]): 20% | optimal dose (P388 [39]): 0.6 mg/kg | Activity (P388 (Mus musculus) [40]): 10% | Toxic deaths (MC-38 [41]): 0 | Activity (Rattus norvegicus [42]): 65% | Toxic deaths (MC-38 [43]): 0
